# Compound activity as filed in PubChem BioAssay.
# KCNQ1 inh: human KCNQ1 channel inhibition | P51787 | CHO-K1 KCNQ1, FluxOR thallium flux fluorescence; stronger effect = higher value | B-score at 10 µM | actives 1.3% (n = 310,000) | AID 2642;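 active = compounds whose thallium flux B-score, printed positive for inhibition, exceeds three library SD while starting fluorescence stays within three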;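 also: channel opened by potassium depolarization with thallium stimulus after 20 min compound exposure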
# KCNQ1 pot: potentiates or activates the human KCNQ1 potassium channel; B-score at 10 µM; actives 0.35% (n = 310,000); P51787; AID 2648; CHO-K1 KCNQ1, thallium flux FluxOR fluorescence; stronger effect = higher value;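 active = fluorescence ratio B-score, a plate-corrected score, at least three library SD, with initial intensity B-score within 5 SD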
#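 Test system: CHO-K1 cells stably expressing KCNQ1 / Medium: assay buffer / Also added: depolarizing K+/Tl+ stimulus, K2SO4 and Tl2SO4 each 12.5 mM in 5x stock / Incubation: 90 min dye loading and 20 min compound exposure, both at room temperature / Signal: thallium influx via FluxOR fluorescence, kinetic imaging / Evaluation: B score of baseline-normalized fluorescence ratio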
# KCC2 mod: modulates chloride dependent transport by human KCC2; actives 2.2% (n = 190,000); AID 1456; B-score of Tl+ flux slope (higher = more flux/activation; lower = inhibition) at 10 µM; KCC2 cells, thallium flux FluoZin-2 fluorescence;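 active = thallium flux slope and its plate-corrected score both differing from the plate sample mean at a set confidence after two filtering rounds, in either direction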;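 also: slope of fluorescence scaled to starting intensity during 10 to 20 s after thallium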
# hERG rescue: shields human hERG channel from block by proarrhythmic agents; actives 0.51% (n = 310,000); activation (rescue from dofetilide block), less the hit threshold, % at 10 µM; Q12809; AID 1511; CHO-hERG, FluxOR thallium flux, dofetilide IC70 present;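 active = activation above the mean of controls blocked by dofetilide plus 5 SD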;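 also: thallium influx through hERG after potassium depolarization seen as dye fluorescence rise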
# Target sequence (Q12809 whole entry, looked up): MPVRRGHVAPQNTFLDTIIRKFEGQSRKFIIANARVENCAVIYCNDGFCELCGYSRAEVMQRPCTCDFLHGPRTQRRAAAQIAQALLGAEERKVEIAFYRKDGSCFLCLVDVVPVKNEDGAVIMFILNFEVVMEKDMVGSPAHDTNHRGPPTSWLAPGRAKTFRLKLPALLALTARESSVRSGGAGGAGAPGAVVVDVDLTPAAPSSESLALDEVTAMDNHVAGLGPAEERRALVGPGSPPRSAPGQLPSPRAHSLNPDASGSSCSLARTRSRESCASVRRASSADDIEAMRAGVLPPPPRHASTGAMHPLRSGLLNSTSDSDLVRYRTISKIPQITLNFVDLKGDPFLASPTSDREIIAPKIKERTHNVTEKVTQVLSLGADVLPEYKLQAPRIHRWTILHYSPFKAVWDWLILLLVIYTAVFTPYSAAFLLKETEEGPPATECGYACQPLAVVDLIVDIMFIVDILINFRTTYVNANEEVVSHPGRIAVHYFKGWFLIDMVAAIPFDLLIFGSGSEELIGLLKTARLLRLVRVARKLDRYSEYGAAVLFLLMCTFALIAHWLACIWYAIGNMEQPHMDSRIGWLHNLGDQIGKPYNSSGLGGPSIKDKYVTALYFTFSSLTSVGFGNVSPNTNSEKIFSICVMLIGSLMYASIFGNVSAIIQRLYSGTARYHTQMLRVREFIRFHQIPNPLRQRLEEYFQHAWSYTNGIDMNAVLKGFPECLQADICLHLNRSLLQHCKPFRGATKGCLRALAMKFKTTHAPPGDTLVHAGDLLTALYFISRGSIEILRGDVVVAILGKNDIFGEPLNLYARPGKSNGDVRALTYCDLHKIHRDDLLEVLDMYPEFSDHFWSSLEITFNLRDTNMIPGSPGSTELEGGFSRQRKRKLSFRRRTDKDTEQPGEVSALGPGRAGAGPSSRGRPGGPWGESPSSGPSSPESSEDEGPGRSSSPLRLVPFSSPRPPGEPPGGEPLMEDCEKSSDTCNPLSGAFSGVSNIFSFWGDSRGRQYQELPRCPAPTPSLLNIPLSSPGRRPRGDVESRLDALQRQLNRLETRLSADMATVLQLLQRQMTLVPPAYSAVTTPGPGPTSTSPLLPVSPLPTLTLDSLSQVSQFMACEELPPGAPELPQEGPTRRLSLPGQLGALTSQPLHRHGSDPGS
# KCNK9 block: blocks the human KCNK9 two-pore domain potassium channel | Q9NPC2 | B-score at 10 µM | actives 1.2% (n = 310,000) | HEK293 KCNK9, FluxOR thallium flux fluorescence; stronger effect = lower value | AID 488922;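 active = ratio B-score over 3 SD below the library mean, with starting fluorescence within 5 SD of its mean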;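 also: negative B-score means less thallium flux so channel inhibition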
# KCNK3 block: human KCNK3 channel inhibition, primary screen | O14649 | CHO-KCNK3 thallium flux, FluxOR fluorescence; stronger effect = lower value | B-score at 10 µM | actives 0.84% (n = 340,000) | AID 602410;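 active = B-score under library mean minus 4 SD, starting fluorescence ratio at most library mean plus 5 SD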;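 also: more negative B-score means stronger inhibition of thallium flux through KCNK3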
# KCC2 sec1: KCC2 (human) modulation, secondary assay. shares compounds with KCC2 mod. HEK293-KCC2, thallium flux, FluoZin2 fluorescence; stronger effect = higher value. normalised thallium flux (F/F0 slope) at 10 µM. actives 15% (n = 3,700). AID 1713;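 active = thallium flux slope above the same plate's solvent-only control mean plus 3 SD; inconclusive = the two replicate wells disagree; inactive = no significant difference from solvent-only control wells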
# KCC2 bumet counter: thallium flux persisting under bumetanide in KCC2 cells, counter-screen secondary assay. actives 49% (n = 3,700). AID 1714. shares compounds with KCC2 mod. HEK293-KCC2 + bumetanide/ouabain, thallium flux FluoZin2; stronger effect = higher value. normalized thallium flux at 10 µM;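 active = thallium entry rate above the same plate's blocked-transporter control wells by more than 3 SD; inconclusive = the two repeat wells disagree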;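 also: raw slope of fluorescence over initial fluorescence between 10 and 20 s after thallium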
# KCC2 sec2: KCC2 (human) modulation, second secondary assay; actives 23% (n = 3,700); shares compounds with KCC2 mod; HEK293-KCC2, thallium flux FluoZin2 fluorescence; actives lie on both sides; F/F0 rise rate, 10–20 s post-thallium; normalized thallium flux at 10 µM; AID 1715;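 active = thallium flux slope more than 3 SD above or below the plate's solvent-only control mean, mostly below; inconclusive = the two repeat wells disagreed; inactive = no significant shift from solvent-only controls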;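 also: raw slope with 0.1% DMSO as baseline and bumetanide as block control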
# HEK counter1: counter-screen for KCC2 modulators: effect in parental HEK293 cells; shares compounds with KCC2 mod; thallium flux FluoZin2, ouabain; baseline-ratio fluorescence slope, 10–20 s after thallium; thallium flux rate (normalised fluorescence) at 10 µM; actives 46% (n = 3,700); AID 1716;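 active = thallium flux rate significantly above the same plate's solvent-only control wells, beyond their mean plus 3 SD; inconclusive = the two replicate wells gave conflicting results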
# KCC2 retest ouab: KCC2 (human) modulation, ouabain retest; AID 1717; raw Tl+ flux slope (below DMSO = inhibition, above = activation) at 10 µM; HEK293-KCC2, thallium flux FluoZin2 fluorescence; bidirectional: low = inhibitor, high = activator; actives 48% (n = 3,700); shares compounds with KCC2 mod;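 active = thallium flux slope beyond 3 SD from same-plate DMSO control mean in most replicates, usually higher, sometimes lower; inconclusive = repeat tests gave conflicting results; inactive = no significant difference from controls in most replicates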;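 also: slope of initial-normalized fluorescence between seconds 10 and 20 after thallium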
# HEK counter2: acts in parental HEK cells, second KCC2 counter-screen; thallium flux slope at 10 µM; HEK293 parental, thallium flux FluoZin-2 fluorescence slope; actives 33% (n = 3,700); shares compounds with KCC2 mod;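 active = thallium flux slope above the same plate's solvent-control mean plus 3 SD in both duplicate wells; inconclusive = duplicate wells that disagreed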;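 also: run without ouabain in cells lacking the KCC2 cotransporter; slope of fluorescence scaled to its starting value between 10 and 20 s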
# Numbers without * were called inactive; i = inactive; ? = inconclusive; · = no result shown. Hits are enriched below; roughly 4.1% of the tested compounds scored in any of these assays.
SMILES,KCNQ1 inh,KCNQ1 pot,KCC2 mod,hERG rescue,KCNK9 block,KCNK3 block,KCC2 sec1,KCC2 bumet counter,KCC2 sec2,HEK counter1,KCC2 retest ouab,HEK counter2
COc1cccc(CNC(=O)CCCNC(=O)c2ccc(Cl)cc2)c1,i,i,·,-8,i,i,·,·,·,·,·,·
Cc1ccc(-n2nnnc2SCC(=O)N2CCc3ccccc3C2)cc1,i,i,-3.6*,-7,i,i,0.0075,0.0059,0.028,0.0071,0.021*,0.011
O=C(c1ccc2c(=O)n(C3CCCC3)c(=S)[nH]c2c1)N1CCCCCC1,i,i,5.3*,-16,i,i,0.019,0.025*,0.03,0.01*,0.019,0.013*
CC(Sc1nnnn1C)C(=O)NC1CCCC1 (stereo not drawn),·,·,·,·,·,i,·,·,·,·,·,·
O=C(CC1C(=O)NCCN1C(=O)Nc1ccccc1)Nc1ccc(F)cc1 (stereo not drawn),i,i,1,-3,i,i,·,·,·,·,·,·
Cc1nc(Cc2nnc(SCC(=O)N3CCN(c4ccccc4)CC3)o2)cs1,·,·,·,·,·,i,·,·,·,·,·,·
COc1ccc(C2=NS(=O)(=O)N(C)C(C(=O)Nc3ccc4c(c3)OCO4)=C2)cc1,·,·,·,·,·,i,·,·,·,·,·,·
CCN1C(=O)N/C(=C/c2ccc(C)o2)C1=O,i,i,-0.1,-10,i,i,·,·,·,·,·,·
COc1ccc(/C=N/NC(=S)SC)cc1OC,i,i,38*,-15,i,i,?,0.076*,0.063*,0.053*,0.073*,0.055*
Fc1c(F)c(F)c(/C=N/NC(=S)Nc2cccnc2)c(F)c1F,i,i,19*,-5,i,i,0.0099,0.03*,0.036,0.015*,?,?
COc1cc(CN2CCN(Cc3ccc([N+](=O)[O-])cc3)CC2)c([N+](=O)[O-])cc1OC,i,i,-0.39,-17,i,i,·,·,·,·,·,·
Oc1ccccc1/C=N/n1c(COc2ccccc2)n[nH]c1=S,i,i,·,-15,i,i,·,·,·,·,·,·
Cc1ccc(CNC(=O)CCS(=O)(=O)Cc2ccc(C)cc2)cc1,i,i,·,-12,i,i,·,·,·,·,·,·
COc1cc(NC(=O)CN(C)S(=O)(=O)c2ccc(-c3ccc(=O)[nH]n3)s2)cc(OC)c1,i,i,·,-8,i,i,·,·,·,·,·,·
Oc1cc2ccccc2cc1-c1n[nH]c(=S)n1Cc1ccco1,i,i,8.9*,-7,i,i,0.0092,0.023*,0.03,0.013*,?,0.0098
COc1ccc(CNC(=O)CCn2ccc3cc(S(=O)(=O)N4CCCC4)ccc32)cc1,i,i,·,-8,i,i,·,·,·,·,·,·
CC1(C)CC(=O)C(C=NCCN2CCN(C(=O)c3ccc(F)cc3)CC2)=C(O)C1,i,i,1.7,-14,i,i,·,·,·,·,·,·
COC(=O)c1cnn(-c2ccccc2)c1/C=N/NC(=S)Nc1ccccc1,i,i,9.2*,-4,i,i,0.0094,0.019*,0.03,0.012*,0.029*,0.01
O=C1CCN(C(=O)CSc2ccc(Cl)cc2)N1,i,i,0.33,-6,i,i,·,·,·,·,·,·
CCC1(c2ccc(Cl)cc2)NC(=S)N(c2ccc(C)cc2)N1 (stereo not drawn),i,68*,52*,38*,i,i,0.041*,0.096*,?,0.083*,0.074*,0.028*
S=C(Nc1ccc(Cl)cc1)NC1CC2CCCC(C1)N2C1CCCC1 (stereo not drawn),i,i,·,5.6*,i,i,·,·,·,·,·,·
CCOc1ccc(/C=N/OCC(=O)NC(c2ccccc2)c2ccccc2)cc1,i,i,-0.016,-8,i,i,·,·,·,·,·,·
Oc1ccc(-n2cccc2/C=N/n2cnnc2)cc1,i,i,-1.9,-1,i,i,·,·,·,·,·,·
O=C(NC(c1ccccc1)c1ccccc1)C1CCCO1 (stereo not drawn),i,i,-0.0032,-15,i,i,·,·,·,·,·,·
COc1ccc(C(C[N+](=O)[O-])c2c(-c3ccccc3)cc3ccccn23)cc1OC (stereo not drawn),i,i,-0.49,-16,i,i,·,·,·,·,·,·
SMILES,KCNQ1 inh,KCNQ1 pot,KCC2 mod,hERG rescue,KCNK9 block,KCNK3 block,KCC2 sec1,KCC2 bumet counter,KCC2 sec2,HEK counter1,KCC2 retest ouab,HEK counter2
Cc1c(O)ccc(/C(Cc2ccc3ccccc3n2)=N\O)c1O,i,i,-4.9*,-11,i,i,0.008,0.0039,0.029,0.0064,0.015*,0.0095
Cc1ccc2c(C)cc(=S)[nH]c2c1,i,i,29*,-8,i,i,0.0079,0.02*,0.036,0.024*,0.03*,0.021*
CCOC(=O)c1cc(-c2ccc(Cl)cc2)nc2onc(C)c12,i,i,·,-9,-8*,·,0.0075,0.0046,0.029,0.0078,0.019,0.011
CCCn1c(=O)c(/C(N)=N/O)nn(-c2cccc(C(F)(F)F)c2)c1=O,i,i,·,-8,i,i,·,·,·,·,·,·
NS(=O)(=O)c1ccc(CNC(=O)c2ccc(Br)o2)cc1,i,i,0.25,-8,i,i,·,·,·,·,·,·
O=c1[nH][nH]c(-c2ccccc2)c1C=Nc1ccc(Cl)cc1,i,i,-0.78,2,i,i,·,·,·,·,·,·
O=C(CN(C(=O)c1csnn1)c1ccc(F)cc1)NCCc1ccccc1,i,i,·,-5,i,i,·,·,·,·,·,·
COc1ccc(/C=C/c2nc3ccccc3n2Cc2ccccc2OC)cc1,i,i,-0.54,-15,i,i,·,·,·,·,·,·
COc1ccc(S(=O)(=O)N2CCN(c3ccc(C)cc3C)CC2)cc1OC,i,i,-2,-8,i,i,·,·,·,·,·,·
Cc1cc(-c2nc3ncccc3o2)ccc1NC(=S)NC(=O)c1ccco1,i,i,10*,-5,i,i,0.013*,0.04*,0.036,0.035*,0.035*,0.016*
COCC(C)NC(=O)c1ccc(CN2CCc3ccccc3C2)cc1 (stereo not drawn),i,i,0.015,-10,i,i,·,·,·,·,·,·
